Data taken from ChEMBL document CHEMBL1138386, “Discovery of potent and selective PKC-theta inhibitors” (Bioorg Med Chem Lett, 2007).

Experiments:
[1] = target: T1, Protein kinase C theta type (Homo sapiens, UniProt Q04759); test: Inhibition of PKCtheta by FP assay
Method in brief: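 Recombinant PKC-θ, […], in 20 mM Hepes pH 7.6 with 0.1 mM CaCl2, 10 mM MgCl2, 0.01% Chaps, TCEP, Na orthovanadate and protease inhibitor cocktail. Enzyme pre-incubated with compound dilutions for 10 min at rt. Phosphopeptide read by competition FP using fluorescein-labelled phosphopeptide tracer and anti-phosphoserine antibody in quench buffer.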

[2] = Permeability across Caco-2 cells from apical to basolateral side; format: ADME, cell-based; settings: human, read-out: permeability
[3] = target: Cytochrome P450 2D6 (Homo sapiens, UniProt P10635); test: Inhibition of CYP2D6; format: ADME
Sequence of Cytochrome P450 2D6 (P10635 whole entry): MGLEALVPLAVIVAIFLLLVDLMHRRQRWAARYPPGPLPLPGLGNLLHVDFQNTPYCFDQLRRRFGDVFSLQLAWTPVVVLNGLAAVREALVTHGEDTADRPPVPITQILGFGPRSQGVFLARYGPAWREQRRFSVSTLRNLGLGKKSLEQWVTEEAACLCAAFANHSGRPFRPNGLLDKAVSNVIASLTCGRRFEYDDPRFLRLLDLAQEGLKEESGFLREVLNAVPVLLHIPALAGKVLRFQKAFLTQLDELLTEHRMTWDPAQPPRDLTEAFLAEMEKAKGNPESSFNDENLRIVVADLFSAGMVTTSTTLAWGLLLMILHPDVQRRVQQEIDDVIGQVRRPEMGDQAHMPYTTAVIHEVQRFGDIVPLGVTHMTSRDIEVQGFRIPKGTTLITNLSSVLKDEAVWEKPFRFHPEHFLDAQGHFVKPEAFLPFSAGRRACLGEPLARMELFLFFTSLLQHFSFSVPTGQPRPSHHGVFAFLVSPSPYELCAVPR

[4] = target: Cytochrome P450 2C9 (Homo sapiens, UniProt P11712); test: Inhibition of CYP2C9; format: ADME
Sequence of Cytochrome P450 2C9 (P11712 whole entry): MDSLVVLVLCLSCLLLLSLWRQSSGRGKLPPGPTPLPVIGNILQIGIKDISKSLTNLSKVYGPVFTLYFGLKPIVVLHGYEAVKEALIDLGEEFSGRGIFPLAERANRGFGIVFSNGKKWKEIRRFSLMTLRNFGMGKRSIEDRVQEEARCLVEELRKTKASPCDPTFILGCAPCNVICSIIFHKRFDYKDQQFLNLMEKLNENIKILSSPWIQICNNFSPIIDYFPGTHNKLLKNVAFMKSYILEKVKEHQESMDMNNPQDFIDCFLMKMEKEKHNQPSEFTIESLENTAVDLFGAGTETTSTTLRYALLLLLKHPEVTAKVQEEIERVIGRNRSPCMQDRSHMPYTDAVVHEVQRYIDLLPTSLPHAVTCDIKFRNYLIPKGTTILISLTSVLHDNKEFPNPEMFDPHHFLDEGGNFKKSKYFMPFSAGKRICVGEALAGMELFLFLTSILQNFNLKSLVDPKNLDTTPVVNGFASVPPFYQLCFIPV

[5] = tested on: T-cell; test: Inhibition of IL2 production in […]-stimulated human CD4+ T cells; format: functional, cell-based; settings: in the assay text read “anti-CD3/anti-CD28” for “anti-CD3/anti-CD8”
Method in brief: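 Human CD4+ T cells isolated from whole blood by positive selection. Cells activated through TCR and CD28 with anti-CD3 and anti-CD28 mAbs. 50,000 cells/well exposed to compound dilutions at 0.125% DMSO final, or DMSO alone, overnight at 37 °C. Supernatant IL-2 measured by ELISA after 1:10 dilution.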

[6] = Permeability across Caco-2 cells from basolateral to apical side; format: ADME, cell-based; settings: human, read-out: permeability
[7] = target: T2, Cytochrome P450 3A4 (Homo sapiens, UniProt P08684); test: Inhibition of CYP3A4 in presence of BQ substrate; format: ADME
T2 sequence (P08684 whole entry): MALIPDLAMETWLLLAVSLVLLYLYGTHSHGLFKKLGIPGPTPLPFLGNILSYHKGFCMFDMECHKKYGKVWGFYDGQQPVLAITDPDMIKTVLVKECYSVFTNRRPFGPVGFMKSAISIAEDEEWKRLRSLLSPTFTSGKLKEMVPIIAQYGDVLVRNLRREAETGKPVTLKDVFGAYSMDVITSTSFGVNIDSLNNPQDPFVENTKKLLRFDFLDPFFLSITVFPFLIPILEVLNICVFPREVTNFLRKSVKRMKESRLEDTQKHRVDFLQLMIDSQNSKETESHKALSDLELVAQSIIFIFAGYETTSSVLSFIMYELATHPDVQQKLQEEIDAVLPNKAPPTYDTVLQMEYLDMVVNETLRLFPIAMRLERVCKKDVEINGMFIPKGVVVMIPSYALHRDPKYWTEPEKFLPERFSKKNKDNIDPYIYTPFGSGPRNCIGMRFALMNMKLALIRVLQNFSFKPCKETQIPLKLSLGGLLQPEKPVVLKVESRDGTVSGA

[8] = Stability in human liver microsomes; format: ADME, Microsome
[9] = target: T2, Cytochrome P450 3A4; test: Inhibition of CYP3A4 in presence of BFC substrate; format: ADME
[10] = target: T1, Protein kinase C theta type; test: Inhibition of PKCtheta in presence of 50 uM ATP
[11] = target: T1, Protein kinase C theta type; test: Inhibition of PKCtheta in presence of 100 uM ATP

T1 sequence (Q04759 whole entry): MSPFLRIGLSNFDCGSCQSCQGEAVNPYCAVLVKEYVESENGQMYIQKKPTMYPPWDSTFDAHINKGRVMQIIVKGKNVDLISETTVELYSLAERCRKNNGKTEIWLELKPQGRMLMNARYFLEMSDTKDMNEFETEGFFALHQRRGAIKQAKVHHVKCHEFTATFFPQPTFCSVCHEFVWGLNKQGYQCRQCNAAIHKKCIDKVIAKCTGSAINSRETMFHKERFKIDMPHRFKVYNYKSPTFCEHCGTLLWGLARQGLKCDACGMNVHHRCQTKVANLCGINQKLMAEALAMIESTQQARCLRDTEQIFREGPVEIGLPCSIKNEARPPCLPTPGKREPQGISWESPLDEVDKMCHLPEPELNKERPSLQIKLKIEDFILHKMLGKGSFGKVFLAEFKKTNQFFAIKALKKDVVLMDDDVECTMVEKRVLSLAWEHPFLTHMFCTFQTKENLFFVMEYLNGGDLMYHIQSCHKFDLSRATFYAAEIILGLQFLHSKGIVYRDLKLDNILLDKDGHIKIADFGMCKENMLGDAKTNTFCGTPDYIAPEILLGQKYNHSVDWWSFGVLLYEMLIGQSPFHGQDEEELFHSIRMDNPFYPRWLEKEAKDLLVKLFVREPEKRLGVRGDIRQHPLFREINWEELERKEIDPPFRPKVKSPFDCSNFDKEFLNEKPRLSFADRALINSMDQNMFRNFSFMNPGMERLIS

| Compound | IC50 [1] | further results |
| --- | --- | --- |
| NCC1CCC(CNc2nc(NCc3cccc(Cl)c3)ncc2[N+](=O)[O-])CC1 (stereo unspecified) | 85 nM |  |
| COc1ccc(CNc2ncc([N+](=O)[O-])c(NCC3CCC(CN)CC3)n2)cc1 (stereo unspecified) | 12000 nM |  |
| NCC1CCC(CNc2nc(NCc3ccccc3C(F)F)ncc2[N+](=O)[O-])CC1 (stereo unspecified) | 15 nM |  |
| NCCCNc1nc(NCc2ccccc2Cl)ncc1[N+](=O)[O-] | > 10000 nM |  |
| NCC1CCC(CNc2nc(NCCc3ccc(F)cc3)ncc2[N+](=O)[O-])CC1 (stereo unspecified) | 77 nM |  |
| O=[N+]([O-])c1cnc(NCc2ccccc2Cl)nc1NCC1CCCCC1 | > 10000 nM |  |
| Cc1ccccc1CCNc1ncc([N+](=O)[O-])c(NCC2CCC(CN)CC2)n1 (stereo unspecified) | 180 nM |  |
| NCCCCCNc1nc(NCc2ccccc2Cl)ncc1[N+](=O)[O-] | 450 nM |  |
| NCC1CCC(CNc2nc(NCCc3ccccc3F)ncc2[N+](=O)[O-])CC1 (stereo unspecified) | 130 nM |  |
| NCc1ccc(CNc2nc(NCc3ccccc3Cl)ncc2[N+](=O)[O-])cc1 | 160 nM |  |
| NCC1CCC(CNc2nc(NCCc3cccc(F)c3)ncc2[N+](=O)[O-])CC1 (stereo unspecified) | 54 nM |  |
| CC(C)(Nc1ncc([N+](=O)[O-])c(NCC2CCC(CN)CC2)n1)c1ccccc1 (stereo unspecified) | 2500 nM |  |
| NCC1CCC(CNc2nc(NCc3ccccc3[N+](=O)[O-])ncc2[N+](=O)[O-])CC1 (stereo unspecified) | 11 nM |  |
| NCC1CCC(CNc2nc(Nc3cccc(Cl)c3)ncc2C(F)(F)F)CC1 (stereo unspecified) | 640 nM |  |
| NCC1CCC(CNc2nc(NC3Cc4ccccc4C3)ncc2[N+](=O)[O-])CC1 (stereo unspecified) | 31 nM |  |
| NCC1CCC(CNc2nc(NCc3ccc(Cl)cc3)ncc2[N+](=O)[O-])CC1 (stereo unspecified) | 170 nM |  |
| NCC1CCC(CNc2nc(NCc3ccccc3C(F)(F)F)ncc2[N+](=O)[O-])CC1 (stereo unspecified) | 12 nM |  |
| C[C@H](Nc1ncc([N+](=O)[O-])c(NCC2CCC(CN)CC2)n1)c1ccccc1 (stereo partly specified) | 3700 nM |  |
| CN(C)CC1CCC(CNc2nc(NCc3ccccc3Cl)ncc2[N+](=O)[O-])CC1 (stereo unspecified) | 54 nM | Papp A→B [2]: 10.6 ×10⁻⁶ cm/s; IC50 [3]: 1.7 µM; IC50 [4]: 8.4 µM; IC50 [5]: 190 nM; Papp B→A [6]: 10.2 ×10⁻⁶ cm/s; IC50 [7]: 13 µM; half-life [8]: 40 min; IC50 [9]: 1.7 µM |
| NCC1CCC(CNc2nc(NCc3ccc(F)cc3)ncc2[N+](=O)[O-])CC1 (stereo unspecified) | 210 nM |  |
| NCC1CCC(CNc2nc(NCc3ccccc3-c3ccccc3)ncc2[N+](=O)[O-])CC1 (stereo unspecified) | 39 nM |  |

| Compound | IC50 [1] | further results |
| --- | --- | --- |
| NCC1CCC(CNc2nc(NCc3ccc(F)cc3F)ncc2[N+](=O)[O-])CC1 (stereo unspecified) | 100 nM |  |
| NCC1CCC(CNc2nc(Nc3cc(Cl)cc(Cl)c3)ncc2[N+](=O)[O-])CC1 (stereo unspecified) | 680 nM |  |
| NCC1CCC(CNc2nc(N[C@H]3CCc4ccccc43)ncc2[N+](=O)[O-])CC1 (stereo partly specified) | 4400 nM |  |
| NCC1CCC(CNc2nc(N[C@@H]3CCc4ccccc43)ncc2[N+](=O)[O-])CC1 (stereo partly specified) | 460 nM |  |
| NCc1cccc(CNc2nc(NCc3ccccc3Cl)ncc2[N+](=O)[O-])c1 | 200 nM |  |
| NCC1CCC(CNc2nc(NCCCCc3ccccc3)ncc2[N+](=O)[O-])CC1 (stereo unspecified) | 90 nM |  |
| NCC1CCC(CNc2nc(Nc3cccc(Cl)c3)ncc2[N+](=O)[O-])CC1 (stereo unspecified) | 60 nM |  |
| NCC1CCC(CNc2nc(NCc3ccccc3F)ncc2[N+](=O)[O-])CC1 (stereo unspecified) | 48 nM |  |
| NCC1CCC(CNc2nc(NCc3ccc(Cl)cc3Cl)ncc2[N+](=O)[O-])CC1 (stereo unspecified) | 27 nM |  |
| Cc1ccc(C)c(CNc2ncc([N+](=O)[O-])c(NCC3CCC(CN)CC3)n2)c1 (stereo unspecified) | 910 nM |  |
| NCC1CCC(CNc2nc(NCc3ccccc3OC(F)(F)F)ncc2[N+](=O)[O-])CC1 (stereo unspecified) | 18 nM |  |
| COc1cccc(CNc2ncc([N+](=O)[O-])c(NCC3CCC(CN)CC3)n2)c1 (stereo unspecified) | 210 nM |  |
| NCC1CCC(CNc2nc(NCc3cccc(F)c3F)ncc2[N+](=O)[O-])CC1 (stereo unspecified) | 22 nM |  |
| CSc1ccccc1CNc1ncc([N+](=O)[O-])c(NCC2CCC(CN)CC2)n1 (stereo unspecified) | 5 nM | Papp A→B [2]: 1.6 ×10⁻⁶ cm/s; IC50 [3]: 4.7 µM; IC50 [4]: 1.4 µM; IC50 [5]: 140 nM; Papp B→A [6]: 1.9 ×10⁻⁶ cm/s; IC50 [7]: > 30 µM; half-life [8]: 65 min; IC50 [9]: 6.9 µM |
| NCC1CCCC(CNc2nc(NCc3ccccc3Cl)ncc2[N+](=O)[O-])C1 (stereo unspecified) | 3 nM |  |
| C[C@@H](Nc1ncc([N+](=O)[O-])c(NCC2CCC(CN)CC2)n1)c1ccccc1 (stereo partly specified) | 5700 nM |  |
| Cc1c(Cl)cccc1CNc1ncc([N+](=O)[O-])c(NCC2CCC(CN)CC2)n1 (stereo unspecified) | 46 nM |  |
| NCCCCCCCNc1nc(NCc2ccccc2Cl)ncc1[N+](=O)[O-] | 110 nM |  |
| O=[N+]([O-])c1cnc(NCc2ccccc2Cl)nc1NCC1CCNCC1 | 90 nM | Papp A→B [2]: 8.1 ×10⁻⁶ cm/s; IC50 [3]: > 30 µM; IC50 [4]: 17.6 µM; IC50 [5]: 720 nM; Papp B→A [6]: 10.6 ×10⁻⁶ cm/s; IC50 [7]: > 30 µM; half-life [8]: 66 min; IC50 [9]: 28 µM |
| NCC1CCC(CNc2nc(NCc3cc(Cl)ccc3Cl)ncc2[N+](=O)[O-])CC1 (stereo unspecified) | 7 nM |  |
| NC[C@H]1CC[C@@H](CNc2nc(NCc3ccccc3Cl)ncc2[N+](=O)[O-])CC1 | 18 nM |  |

| Compound | IC50 [1] | further results |
| --- | --- | --- |
| NCC1CCC(CNc2nc(NCc3c(F)cccc3F)ncc2[N+](=O)[O-])CC1 (stereo unspecified) | 42 nM |  |
| NCC1CCC(CNc2nc(Nc3cc(Cl)cc(Cl)c3)ncc2C(F)(F)F)CC1 (stereo unspecified) | 4200 nM |  |
| COc1cc(CNc2ncc([N+](=O)[O-])c(NCC3CCC(CN)CC3)n2)cc(OC)c1 (stereo unspecified) | 1500 nM |  |
| Cc1ccccc1CNc1ncc([N+](=O)[O-])c(NCC2CCC(CN)CC2)n1 (stereo unspecified) | 34 nM |  |
| NCC1CCC(CNc2nc(NCCCc3ccccc3)ncc2[N+](=O)[O-])CC1 (stereo unspecified) | 270 nM |  |
| NCC1CCC(CNc2nc(NCc3ccccc3Br)ncc2[N+](=O)[O-])CC1 (stereo unspecified) | 5 nM |  |
| NCC1CCC(CNc2nc(NCc3cc(F)ccc3F)ncc2[N+](=O)[O-])CC1 (stereo unspecified) | 35 nM |  |
| NCC1CCC(CNc2nc(NCc3ccccc3SC(F)(F)F)ncc2[N+](=O)[O-])CC1 (stereo unspecified) | 6 nM |  |
| Cc1cccc(CNc2ncc([N+](=O)[O-])c(NCC3CCC(CN)CC3)n2)c1C (stereo unspecified) | 13 nM |  |
| NCC1CCC(CNc2nc(NCc3ccccc3Cl)ncc2[N+](=O)[O-])CC1 (stereo unspecified) | 46 nM | Papp A→B [2]: 4 ×10⁻⁶ cm/s; IC50 [3]: 4.3 µM; IC50 [10]: 290 nM; IC50 [4]: 1 µM; IC50 [5]: 84 nM; Papp B→A [6]: 6.9 ×10⁻⁶ cm/s; IC50 [7]: 1.4 µM; half-life [8]: 48 min; IC50 [9]: 0.7 µM; IC50 [11]: 630 nM |
| Cc1cccc(CNc2ncc([N+](=O)[O-])c(NCC3CCC(CN)CC3)n2)c1 (stereo unspecified) | 39 nM |  |
| NCC1CCC(CNc2nc(NC(=O)c3ccccc3Br)ncc2[N+](=O)[O-])CC1 (stereo unspecified) | 2200 nM |  |
| NCC1CCC(CNc2nc(NCc3cc(Cl)cc(Cl)c3)ncc2[N+](=O)[O-])CC1 (stereo unspecified) | 400 nM |  |
| NCC1CCC(CNc2nc(NCCc3ccccc3)ncc2[N+](=O)[O-])CC1 (stereo unspecified) | 94 nM |  |
| CC(=O)NCC1CCC(CNc2nc(NCc3ccccc3Cl)ncc2[N+](=O)[O-])CC1 (stereo unspecified) | > 10000 nM |  |
| COc1ccccc1CNc1ncc([N+](=O)[O-])c(NCC2CCC(CN)CC2)n1 (stereo unspecified) | 17 nM |  |
| NCC1CCC(CNc2nc(NCc3ccccc3)ncc2[N+](=O)[O-])CC1 (stereo unspecified) | 500 nM |  |
| NCC1CCC(CNc2nc(NCc3cccc(Cl)c3Cl)ncc2[N+](=O)[O-])CC1 (stereo unspecified) | 8 nM |  |
| NCC1CCC(CNc2nc(NCc3cccc(F)c3)ncc2[N+](=O)[O-])CC1 (stereo unspecified) | 83 nM |  |
| NC[C@H]1CC[C@H](CNc2nc(NCc3ccccc3Cl)ncc2[N+](=O)[O-])CC1 | 29 nM |  |
